The text below walks through data of ChEMBL document CHEMBL1147804, “3,4-Fused cyclohexyl sulfones as gamma-secretase inhibitors” (Bioorg Med Chem Lett, 2006).

Data set [1] concerns Mus musculus. The experiment in a line: Plasma concentration for reduction of DEA-extractable brain beta amyloid in orally dosed APP-YAC mouse after 4 hrs relative to control. Format: ADME, organism-based. In a few lines: (§1)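 APP-YAC transgenic mice were dosed orally with a dose-response titration, with vehicle and a positive-control γ-secretase inhibitor as references. At 4 h post-dose, DEA-extractable brain Aβ was measured alongside plasma and brain drug levels. EC50 is the plasma or brain concentration giving a 50% cut in brain Aβ. ED50 is the oral dose reaching those levels.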

Data set [2] concerns Mus musculus. Briefly: Reduction of DEA-extractable brain beta amyloid in orally dosed APP-YAC mouse after 4 hrs. It is filed as ADME, organism-based. To be noted: po. In outline: as §1
The nature of data set [3]: Brain to plasma ratio for reduction of DEA-extractable brain beta amyloid in orally dosed APP-YAC mouse after 4 hrs. Format: ADME, organism-based. To be noted: po.
Data set [4] addresses Gamma-secretase. The experiment in a line: Inhibition of gamma secretase. Format: protein-complex assay, Homo sapiens.
The test system of data set [5] is Mus musculus. Briefly: Brain concentration for reduction of DEA-extractable brain beta amyloid in orally dosed APP-YAC mouse after 4 hrs relative to control. Format: ADME, organism-based. In a few lines:
as §1

Data set [6] is described as follows: Stability assessed as liver microsomal turnover in rat at 1 uM. To be noted: liver microsomes, read-out: Stability. It is filed as ADME, Microsome. In outline:
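Compound at 1 μM was incubated with rat liver microsomal protein (5 mg/mL) plus NADPH at 37 °C for 20 min. Percentage of parent remaining was quantified by LC–MS.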
A general note: Liver microsomes are vesicles of endoplasmic reticulum, rich in cytochrome P450 enzymes.

Data set [7] can be described thus: Half life in rat. Format: ADME, organism-based. To be noted: in vivo.
A short description of data set [8]: Bioavailability in rat. It is filed as ADME, organism-based. To be noted: in vivo.

`O=S1(=O)NC[C@@H]2C[C@](c3cc(F)ccc3F)(S(=O)(=O)c3ccc(Cl)cc3)CC[C@@H]2N1C1CC1` (racemic): the 50% effective concentration (EC50) (usually the midpoint of the concentration-response curve) in data set [1] amounted to 104 nM; in data set [5] it was 20 nM. For the same compound, the 50% effective dose (ED50) (usually the dose that gives a 50% effect, or the effect in half of the subjects) in data set [2] was determined as 11.4 mg/kg. Further, the concentration ratio (Kp) (commonly tissue or fluid exposure divided by exposure in the circulation) at 4 h in data set [3] was 0.16. In addition, 0.04 nM corresponded to half-maximal inhibition in data set [4] (IC50).
Consider `CN1C[C@@H]2C[C@](c3cc(F)ccc3F)(S(=O)(=O)c3ccc(Cl)cc3)CC[C@@H]2NS1(=O)=O` (racemic), for which the metabolised at 1 µM in data set [6] was 17%. Half-maximal inhibition in data set [4] (IC50) required 0.9 nM.
Regarding `CC1C[C@@H]2C[C@](c3cc(F)ccc3F)(S(=O)(=O)c3ccc(Cl)cc3)CC[C@@H]2NS1(=O)=O` (single isomer, unassigned), the metabolised at 1 µM in data set [6] is 20%. Also, the IC50 (usually the concentration that inhibits the measured activity by half) in data set [4] turned out to be 0.08 nM.
In data set [4], `CC(C)N1C[C@@H]2C[C@](c3cc(F)ccc3F)(S(=O)(=O)c3ccc(Cl)cc3)CC[C@@H]2NS1(=O)=O` (racemic) came in with an IC50 of 0.41 nM.
Turning to `CS(=O)(=O)NCC1CCCC(c2cc(F)ccc2F)(S(=O)(=O)c2ccc(Cl)cc2)C1` (stereo not drawn), the half-life (commonly the time in which the quantity being followed falls by half) in data set [7] was 1.1 h. Besides, the bioavailability (usually the share of a dose that reaches the circulation, judged against a reference dose that is usually intravenous) in data set [8] amounted to 31%.
In the case of `O=S1(=O)N[C@H]2CC[C@@](c3cc(F)ccc3F)(S(=O)(=O)c3ccc(Cl)cc3)C[C@H]2CN1C1CCC1` (racemic), the metabolised at 1 µM in data set [6] came to 68%. Besides, the midpoint of inhibition in data set [4], the IC50, lay at 0.26 nM.
The matching figures for `CCN1C[C@@H]2C[C@](c3cc(F)ccc3F)(S(=O)(=O)c3ccc(Cl)cc3)CC[C@@H]2NS1(=O)=O` (racemic): 46% and 0.4 nM.
For the compound `CCC1C[C@@H]2C[C@](c3cc(F)ccc3F)(S(=O)(=O)c3ccc(Cl)cc3)CC[C@@H]2NS1(=O)=O` (single isomer, unassigned), the EC50 in data set [1] was found to be 380 nM; in data set [5], 88 nM. In data set [2], this compound had a 50% effective dose (ED50) of 2.8 mg/kg. In data set [6], the metabolised at 1 µM was determined as 7%. In addition, the Kp at 4 h in data set [3] stood at 0.18. Besides, the half-maximal inhibitory concentration (IC50) in data set [4] amounted to 0.06 nM.
As to `O=S1(=O)N[C@H]2CC[C@@](c3cc(F)ccc3F)(S(=O)(=O)c3ccc(Cl)cc3)C[C@H]2CN1C1CC1` (racemic), the metabolised at 1 µM in data set [6] amounted to 14%. The half-inhibitory concentration (IC50) in data set [4] was 0.19 nM.
The matching figures for `CC(C)(C)N1C[C@@H]2C[C@](c3cc(F)ccc3F)(S(=O)(=O)c3ccc(Cl)cc3)CC[C@@H]2NS1(=O)=O` (racemic): 15% and 1.39 nM.
The matching figures for `CCCC1C[C@@H]2C[C@](c3cc(F)ccc3F)(S(=O)(=O)c3ccc(Cl)cc3)CC[C@@H]2NS1(=O)=O` (single isomer, unassigned): 32% and 0.24 nM.
The matching figures for `O=S1(=O)NC[C@@H]2C[C@](c3cc(F)ccc3F)(S(=O)(=O)c3ccc(Cl)cc3)CC[C@@H]2N1` (racemic): 9% and 6.18 nM.
For `CCCN1C[C@@H]2C[C@](c3cc(F)ccc3F)(S(=O)(=O)c3ccc(Cl)cc3)CC[C@@H]2NS1(=O)=O` (racemic), in data set [6], the metabolised at 1 µM turned out to be 63%. Besides, 1.17 nM corresponded to half-maximal inhibition in data set [4] (IC50).
Regarding `CCC1C[C@@H]2C[C@](c3cc(F)ccc3F)(S(=O)(=O)c3ccc(Cl)cc3)CC[C@@H]2CS1(=O)=O` (single isomer, unassigned), the figures for the EC50 in data set [1] and in data set [5] were 761 nM and 327 nM, respectively. Further, the ED50 in data set [2] worked out at 3.9 mg/kg. For the same compound, the metabolised at 1 µM in data set [6] was 15%. Further, the Kp at 4 h in data set [3] turned out to be 0.41. This compound also gave a half-inhibitory concentration (IC50) in data set [4] of 0.76 nM.
